Experiments:
[1] = Compound evaluated for the partition coefficient (PC); format: physicochemical; settings: octanol/water
How it was run: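 Octanol/phosphate buffer (0.1 M, pH 7.4) partition, equal volumes, stirred 1 h at room temperature. Nitroimidazole concentration in each phase measured spectrophotometrically.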

[2] = Evaluated for sensitizer enhancement ratio determined by dividing the D0 value from the control radiation survival curve by the […] from the radiation survival curve in the presence at a concentration of 0.1 mM.; format: functional
How it was run: (§1)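 Hypoxic asynchronous V-79 monolayers in sealed containers (95% N2/5% CO2 purge) with drug present. Irradiated at room temperature by linear accelerator, 180 rad/min, 400–2400 rad, for full survival curves by colony formation. SER is the D0 of hypoxic control cells divided by the D0 of hypoxic drug-treated cells. Drug given at maximum nontoxic 2-h concentration, up to 1 mM.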

[3] = Compound evaluated in vitro for the dose required to kill 50% of chinese hamster cells measured by colony formation […]; format: functional; settings: Cricetulus griseus, read-out: ED50 (the source's name)
How it was run: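 Chinese hamster V-79 cells, about 200 per dish, attached 2 h in MEM + 15% fetal calf serum. Exposed to a range of drug concentrations for 2 h at 37 °C, in air or hypoxia (95% N2/5% CO2 purge, 90 min). Drug then replaced by fresh medium, 6-day incubation, colonies stained with methylene blue and counted. ED50 read from concentration vs. percent survival graphs.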

[4] = Evaluated for sensitizer enhancement ratio determined by dividing the D0 value from the control radiation survival curve by the […] from the radiation survival curve in the presence at a concentration of 1.0 mM.
[5] = Evaluated for sensitizer enhancement ratio determined by dividing the D0 value from the control radiation survival curve by the […] from the radiation survival curve in the presence at a concentration of 0.25 mM.; format: functional; how it was run: as §1
[6] = Evaluated for sensitizer enhancement ratio determined by dividing the D0 value from the control radiation survival curve by the […] from the radiation survival curve in the presence at a concentration of 1.0 mM.; format: functional
How it was run: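 V-79 Chinese hamster asynchronous monolayers in MEM with 15% fetal calf serum. Cells made hypoxic in sealed containers purged with 95% N2/5% CO2 for 90 min, drug exposure 2 h. Irradiated at room temperature by linear accelerator at 180 rad/min, 400–2400 rad. Colonies counted after 6 days at 37 °C. SER = D0 of hypoxic controls / D0 of hypoxic drug-treated cells.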

[7] = Evaluated for sensitizer enhancement ratio determined by dividing the D0 value from the control radiation survival curve by the […] from the radiation survival curve in the presence at a concentration of 0.5 mM.; format: functional; how it was run: as §1
[8] = Evaluated for sensitizer enhancement ratio determined by dividing the D0 value from the control radiation survival curve by the […] from the radiation survival curve in the presence at a concentration of 0.05 mM.; format: functional; how it was run: as §1
[9] = Evaluated for sensitizer enhancement ratio determined by dividing the D0 value from the control radiation survival curve by the […] from the radiation survival curve in the presence at a concentration of 0.025 mM.; format: functional; how it was run: as §1

**Q.** What does the source list for `CCOC(=O)Cn1cnc(I)c1[N+](=O)[O-]`?
**A.** PC [1]: 8.6; Ratio [2]: 1.8; EC50 [3]: 180 µM

**Q.** For `O=C(Cn1cnc([N+](=O)[O-])c1I)NCc1ccc[n+]([O-])c1`, which PC [1] is on record?
**A.** 0.04

**Q.** What about the EC50 [3] of the same compound?
**A.** > 1000 µM

**Q.** And the Ratio [4]?
**A.** 1.2

**Q.** What does the source list for `O=C(Cn1cnc([N+](=O)[O-])c1I)NCc1cccnc1`?
**A.** PC [1]: 2.9; Ratio [5]: 1.5; EC50 [3]: 650 µM

**Q.** Which PC [1] does the source give for `O=[N+]([O-])c1[nH]cnc1I` here?
**A.** 1.9

**Q.** What about the Ratio [6] of the same compound?
**A.** 1.1

**Q.** And the EC50 [3]?
**A.** > 1000 µM

**Q.** With `COCC(O)Cn1cnc(I)c1[N+](=O)[O-]` (stereo not given) as the compound, how does the PC [1] read?
**A.** 7.8

**Q.** What about the Ratio [2] of the same compound?
**A.** 1.4

**Q.** And the EC50 [3]?
**A.** 480 µM

**Q.** With `O=C(Cn1cnc(I)c1[N+](=O)[O-])NCc1cccnc1` as the compound, how does the PC [1] read?
**A.** 7.6

**Q.** And the Ratio [2]?
**A.** 1.7

**Q.** What about the EC50 [3] of the same compound?
**A.** 180 µM

**Q.** Which results are given for `COCC(O)Cn1cnc([N+](=O)[O-])c1I` (stereo not given)?
**A.** PC [1]: 2.6; Ratio [2]: 1.6; EC50 [3]: 170 µM

**Q.** Which PC [1] does the source give for `Cn1cnc(I)c1[N+](=O)[O-]` here?
**A.** 19.4

**Q.** What about the EC50 [3] of the same compound?
**A.** 820 µM

**Q.** What about the Ratio [7] of the same compound?
**A.** 2.4

**Q.** For `Cn1cnc([N+](=O)[O-])c1I`, which PC [1] is on record?
**A.** 10.1

**Q.** And the Ratio [8]?
**A.** 2.5

**Q.** What about the EC50 [3] of the same compound?
**A.** 140 µM

**Q.** With `CCOC(=O)Cn1cnc([N+](=O)[O-])c1I` as the compound, how does the PC [1] read?
**A.** 3.7

**Q.** What about the Ratio [9] of the same compound?
**A.** 1.7

**Q.** What about the EC50 [3] of the same compound?
**A.** 60 µM
